Assay results reported in BindingDB's records for doi:10.1021/jm960807v (University of Florence, 1997).

Target: T1, 3-oxo-5-alpha-steroid 4-dehydrogenase 2 (Homo sapiens, UniProt P31213)
T1 sequence (P31213 whole entry): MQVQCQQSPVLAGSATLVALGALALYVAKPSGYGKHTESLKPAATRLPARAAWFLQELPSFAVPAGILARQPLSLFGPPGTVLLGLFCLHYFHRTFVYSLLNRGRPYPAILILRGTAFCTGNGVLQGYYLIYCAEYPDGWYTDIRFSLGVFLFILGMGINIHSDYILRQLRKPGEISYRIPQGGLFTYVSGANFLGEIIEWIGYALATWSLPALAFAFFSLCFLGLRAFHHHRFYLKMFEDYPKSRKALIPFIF
Assay: Inhibitory activity against 5-alpha Reductase-2 on human prostate homogenates from surgically derived benign hyperplastic tissue
Method in brief: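 Benign hyperplastic human prostate tissue, stored at -80 °C, was homogenized near 0 °C in 50 mM TRIS pH 7.4 with salts, nicotinamide and sucrose, spun at 200g, and the combined supernatants were used. Homogenate (0.1 mg protein) was incubated with 30 nM testosterone (9% [3H]) and 0.3 mM NADPH for 30 min at 37 °C, with the inhibitor added alongside the substrate. Inhibitor range was 10⁻¹⁰–10⁻⁵ M. DHT conversion was read by TLC and scintillation, in duplicate.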

IC50 | Compound
4.6 µM | C[C@]12CC=C3[C@@H](CCC4=CC(=O)CCN43)C1CCC2=O (some centres not stated)
> 100 µM | C[C@]12CCC3=C4C(=O)CCN=C4CCC3[C@@H]1CCC2=O (some centres not stated)
